The list is not random: actives were taken first. Their share in the collection is about 8.9%.
Dynein cargo inh: dynein cargo transport inhibition; 3617.4 mouse cells, GR-EGFP nuclear translocation imaging; test concentration mostly 20 µM; stimulated with dexamethasone, 1 µM; hits give low values; 220,000 compounds, 0.47% hits; z-score, hits read low;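 active = plate z-score of nuclear minus cytoplasmic receptor signal below a set negative limit, without overly bright fluorescence or cell loss, cut at about -3.5 in these data, passing the limit was not always enough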;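 also: z-score of nuclear minus cytoplasmic ring GR-EGFP intensity difference per well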
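medium = tetracycline-free induction medium containing charcoal-stripped FBS | also added = 1.0 µM final dexamethasone stimulus | schedule = 48 h induction, 1 h compound, 30 min dex at 37 °C | technique = fixed, Hoechst-stained cells imaged at 10x for EGFP | measure = GR-EGFP nuclear translocation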
b-catenin transl: alters nuclear translocation of beta-catenin in HeLa cells; immunofluorescence imaging; AID 1665; 190,000 compounds, 0.3% hits; nuclear translocation activity, % at 5 µM;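 active = nuclear translocation activity above 50% at 5 µM, with a well cell count of 50 or more; inconclusive = wells under 50 cells across six images, flagged as toxic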;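 also: per-cell ratio of nuclear to cytoplasmic median beta-catenin stain intensity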
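Test system: human HeLa cells, endogenous beta-catenin. Times: 24 h compound exposure, 37°C. Measured by: beta-catenin immunofluorescence imaging with DAPI.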
L major viab: inhibitors of Leishmania major promastigote growth. inhibition, % at 10 µM. Leishmania major promastigotes, resazurin fluorescence viability. 200,000 compounds, 9% hits. AID 1063; in the data active = inhibition above about 50%;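 also: promastigotes grown with compound for 44 hours at 28 °C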
HSV augment: increases HSV replication in cells | HSV replication augmentation in cells, fold increase | maximum fold increase | 220,000 compounds, 0.005% hits; in the data active = maximum fold increase above about 1.5; inconclusive = no clear call, values can overlap the other calls; tested in PC3 cells
MT stabilizer: microtubule stabilization, imaging screen. 200,000 compounds, 0.83% hits. AID 2205. HeLa tubulin immunostaining HCS, 24 h; share of cells brighter than vehicle mean+2SD. % tubulin-high responders, % at 10 µM;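 active = plate Z-score above 3 for both tubulin-high and condensed-nucleus cell shares, with cell loss under 80%, at 10 µM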;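 also: anti alpha tubulin signal scored within the nucleus-defined area of each cell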
Each line names hits and unclear results; the compound was inactive in the other large screens.

COC(=O)C1=CN(c2ccc(OC)cc2)C=C(C(=O)OC)C1c1ccc(C)c([N+](=O)[O-])c1	L major viab 99
CCN(CC)S(=O)(=O)c1ccc(N2CCCCC2)c(NC(=O)/C=C/c2cc(OC)c(OC)c(OC)c2)c1	L major viab 69
CC(C)(C)NC(=S)NCc1ccc2c(c1)OCO2	L major viab 56
COc1cc(CN2CCC(C(=O)N3CCN(c4ccccc4F)CC3)CC2)ccc1O	L major viab 63
CCN1CCN(CCCN(Cc2ccco2)C(=S)Nc2ccc(C)c(Cl)c2)CC1	none
O=C(NCc1ccc(Cl)cc1)C1CCN(S(=O)(=O)c2cc([N+](=O)[O-])ccc2Cl)CC1	L major viab 79.5
COc1cc(NC(=S)NC(C)(C)C)c(OC)cc1Cl	L major viab 67
C=CCc1ccccc1OCCNCCCOC	L major viab 83 (no result: HSV augment)
COc1cc(C(=O)NC2CCCCC2)ccc1OCc1ccc(Cl)cc1Cl	L major viab 73.6 (no result: b-catenin transl)
CC(O)CNC(=O)C1CCN(Cc2ccc(OCc3ccccc3)cc2)CC1 (centres undefined)	L major viab 91.1
Cc1onc(-c2ccccc2Cl)c1C(=O)N(Cc1nc(-c2ccccc2)no1)C1CCCCC1	L major viab 54 (no result: b-catenin transl)
CCCCOC(=O)Cn1c(=N)n(CCC)c2ccccc21	none
CSc1n[nH]c(=O)n1-c1ccc(Cl)cc1	none (no result: L major viab, MT stabilizer)
COc1ccc(-c2nn(-c3ccccc3)cc2C(=O)N2c3ccc(C)cc3C3CN(C)CCC32)cc1 (centres undefined)	L major viab 59.1
COc1ccc(C(NC(=O)C2CCCCC2)c2c(O)ccc3ccccc23)cc1 (centres undefined)	L major viab 100
O=C(COC(=O)c1ccc(Cl)c(S(=O)(=O)N2CCc3ccccc3C2)c1)Nc1ncc(Cl)cc1Cl	L major viab 81
Oc1ccccc1-c1cc(C(F)(F)F)[nH]n1	none (no result: L major viab, MT stabilizer)
CCCn1c(/C=C/c2ccco2)nc2ccccc21	none
CN1/C(=C\C(=O)CN2C(=O)NC3(CCCCCC3)C2=O)C(C)(C)c2ccccc21	L major viab 96.0 (no result: b-catenin transl)
Cc1ccc(S(=O)(=O)N2CCC(C(=O)NCCc3ccccc3)CC2)cc1	none
CC1CC(=O)C2=C(C1)Nc1ccccc1N=C2 (centres undefined)	none (no result: b-catenin transl)
CC(=O)c1cccc(NC(=S)NC(=O)c2ccc(Br)cc2)c1	L major viab 54.5
O=C(N1CCN(CCO)CC1)N1c2ccccc2C=Cc2ccccc21	none
CCOc1cc(/C=C2\C(=O)NN(c3ccccc3)C2=O)cc([N+](=O)[O-])c1O	none
COc1ccc(C(=O)CSc2nnc(-c3ccco3)c(-c3ccco3)n2)cc1	L major viab 99
COc1cc(NC(=O)CSc2nc3ccccc3n2-c2ccccc2)c(C)cc1[N+](=O)[O-]	L major viab 54.8 (no result: b-catenin transl)
O=C1CN(c2nc(-c3ccccc3)c3cc(Cl)ccc3n2)c2ccccc2N1	none
O=C(Nc1ccccc1)NC1(C(=O)NCc2ccc3c(c2)OCO3)CCCCC1	L major viab 58
CCCOc1ccc(OCCOCCN2CCc3ccccc3C2)cc1	L major viab 97 (no result: b-catenin transl)
COc1ccc2c(C)cc(N3CCN(c4ccc(F)cc4)CC3)nc2c1	L major viab 87
S=C1NCCOCCNC(=S)NCCOCCOCCOCCN1	none
CCOc1ccc(N2CC(O)=C(c3ccccc3)C2=N)cc1	none
Cc1[nH][nH]c(=O)c1C(c1ccc(-c2ccc(Cl)cc2Cl)o1)c1c(C)[nH][nH]c1=O	L major viab 100 (no result: b-catenin transl)
Cc1ccc(CNC(=O)COC(=O)Cc2ccc(-c3ccccc3)cc2)cc1	none
C/C(=N\N1C(=O)c2ccccc2NC1c1ccco1)c1ccccc1O (centres undefined)	L major viab 90
CC(C)(C)NCCCCOc1ccc(F)cc1	L major viab 99
Cc1cc(C)c2sc(C)[n+](CCCS(=O)(=O)[O-])c2c1	none
CN(C)c1ccc(/C=N/NC(=O)c2ccc(Cl)cc2)cc1	none (no result: b-catenin transl)
COc1ccc(/C=N/NC(=O)c2ccc(-c3ccccc3)cc2)cc1O	none
O=P(c1ccccc1)(c1ccccc1)C(c1ccccn1)P(=O)(c1ccccc1)c1ccccc1	none (no result: L major viab, MT stabilizer)
CCOC(=O)c1sc2nc3n(c(=O)c2c1C)CCC(C)CC3 (centres undefined)	none (no result: b-catenin transl)
O=c1c(Cl)c(N2CCCCC2)cnn1-c1nc2ccccc2[nH]1	L major viab 59.8
CCCc1cc(NCc2ccccn2)n2c(nc3ccccc32)c1C#N	none
CCN1C(c2ccc(F)cc2)=CS/C1=C(\C#N)c1nnc2n1-c1ccccc1SC2	L major viab 72
Cc1cc(F)ccc1S(=O)(=O)N1CCCOC1CNC(=O)C(=O)NCCc1c[nH]c2ccccc12 (centres undefined)	none
Cc1nn(CC(=O)Nc2cc(S(=O)(=O)N(C)C)ccc2Cl)c(C)c1[N+](=O)[O-]	L major viab 71.6 (no result: b-catenin transl)
CC(C)C(NS(=O)(=O)c1cccc2nsnc12)C(=O)NCc1ccc2c(c1)OCO2 (centres undefined)	L major viab 100 (no result: b-catenin transl)
Cc1ccc(C(=O)N/N=C/c2ccc(N3CCOCC3)cc2)c(C)c1	none
Cc1nc2ccc(N=NC3=C(O)CC(C)(C)CC3=O)cc2s1	L major viab 90.9 (no result: b-catenin transl)
CCC1=Nc2cc(C(=O)NCc3cccnc3)ccc2Sc2ccc(C)cc21	b-catenin transl 64 (no result: L major viab, MT stabilizer)
CN(C)CC(O)COC(c1ccc(Cl)cc1)c1ccc(Cl)cc1 (centres undefined)	L major viab 99
Nc1nonc1NN=C1CCCCC1	none (no result: L major viab, MT stabilizer)
COc1ccccc1NC(=O)Cc1noc(CSc2n[nH]c(N)n2)n1	none
CC(=O)c1cc(CN2CCN(CCC(C)C)C(CCO)C2)cs1 (centres undefined)	none (no result: L major viab, MT stabilizer)
COc1cccc(OC)c1OCCOc1ccccc1OC(C)C	none (no result: b-catenin transl)
COC(=O)Nc1ccc(S(=O)(=O)N2CCN(c3ccc(F)cc3)CC2)cc1	none (no result: b-catenin transl)
O=C(OCC(O)CN1CCCCC1)C12CC3CC(CC(C3)C1)C2 (centres undefined)	L major viab 91
COc1ccc(/C=C/c2cc(-c3ccc(C)cc3)o[n+]2C)cc1	L major viab 101
CC(C)(C)C(=O)NC(=S)NNC(=O)c1ccc(-c2ccccc2)cc1	L major viab 96.6
Cc1ccc(-n2c3c(c(=O)[nH]c2=S)C(C(F)(F)F)(C(F)(F)F)NC(=O)N3)cc1	none (no result: b-catenin transl)
COCCCNCCOCCSc1ccc(Cl)cc1	L major viab 98 (no result: b-catenin transl)
COc1ccc(Cc2noc(CN3CCCN(Cc4ccc(F)cc4)CC3)n2)cc1OC	L major viab 77
COc1cc2nc(C3CC3)n(NC(=O)c3ccc(Cl)cc3)c(=O)c2cc1OC	none
CC(=O)c1oc2ccccc2c1NC(=O)COC(=O)c1ccc(-n2nc(C)cc2C)cc1	none (no result: Dynein cargo inh, L major viab, HSV augment, MT stabilizer)
O=C(Nc1ccccc1)N1CCN(Cc2ccc(Cl)cc2)CC1	none
Cc1nn(-c2ccccc2)c2sc(C(=O)N(CC(=O)NC3CCCC3)Cc3ccco3)cc12	MT stabilizer 40
